Test: Toxicity liver stage against HepG2, at 10uM
Type: cell-based
Parameters: test concentration 10 uM, cell line HepG2-A16-CD81EGFP
Conditions: human, HepG2-A16-CD81EGFP cells; read-out: INHIBITION
Outline: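 Uninfected HepG2-A16-CD81EGFP cells, 3 × 10^3 per well, 1536-well, plated on prespotted compound at 10 μM final, parasite-free screening media added to match infected plates; puromycin 10 μM positive, DMSO 0.5% negative; run in parallel with 48 h PbLuc assay at 37 °C, 5% CO2; viability by CellTiter-Glo luminescence, normalized to controls.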

Work on O=C(COc1ccccc1F)N1CCCCC1c1ccn2ccnc2n1 (configuration not stated) yielded a cytotoxicity at 10 µM of -8.52%.

Compound O=C(c1cccs1)N1CC(C(=O)N2CCCC2)C2(CCOCC2)C1 (configuration not stated) has a cytotoxicity at 10 µM of -2.64%.

Compound CCN(C)c1ccc(CNC(=O)c2ccc(NC(N)=O)cc2)cc1F has a cytotoxicity at 10 µM of 7.52%.

COCC(=O)N1CCc2cccc(S(=O)(=O)N3CCOCC3)c2C1 gave a cytotoxicity at 10 µM of -5.42%.

For Cc1nnc(NCc2cccnc2N(C)C)c(C#N)c1C, the cytotoxicity at 10 µM was -4.94%.

In the case of Cc1nc(CN(C)S(=O)(=O)c2ccc(F)cc2Br)no1, the cytotoxicity at 10 µM is reported as -6.26%.

For O=C(C1=COCCO1)N1CC(Oc2nc3c(C(F)(F)F)cccc3s2)C1, the cytotoxicity at 10 µM was 36%.

CN(C)Cc1ccccc1CN(C)c1ncnc2[nH]ccc12 gave a cytotoxicity at 10 µM of 8.11%.

C[C@H](NC(=O)C1CCCC1)c1nc2cc(-c3ccc(F)cc3)ncn2n1 gave a cytotoxicity at 10 µM of -10.9%.

With Cc1cccnc1CC(C)Nc1nc(N)nc2c1CCNC2 (configuration not stated) the cytotoxicity at 10 µM was 2.09%.

Compound CCc1cc(N(C)Cc2nonc2C)nc(N2CCOCC2)n1 has a cytotoxicity at 10 µM of -8.07%.

For CC(C)Oc1ncccc1CNC(=O)N1CCC1c1ccccc1 (configuration not stated), the cytotoxicity at 10 µM was -4.92%.

Work on Cn1cc(I)c(C(=O)NC2CCCCC2)n1 yielded a cytotoxicity at 10 µM of 18.1%.

Cc1nc(NC(=O)CN2C(=O)c3ccccc3NC2C(C)C)sc1C (configuration not stated) showed a cytotoxicity at 10 µM of 0.585%.

In the case of Cn1cnnc1C1CCN(C(=O)CCCOc2ccccc2F)CC1, the cytotoxicity at 10 µM is reported as -6.26%.

With Cc1cccc(CN2CCC(C3Nc4ccccc4S(=O)(=O)N3)CC2)n1 (configuration not stated) the cytotoxicity at 10 µM was -18.9%.

Compound CCn1cc(S(=O)(=O)N2CCCC2c2ccc(C)o2)cn1 (configuration not stated) has a cytotoxicity at 10 µM of 20.9%.

With CC1CN(c2ncnc3sccc23)CCN1c1nccs1 (configuration not stated) the cytotoxicity at 10 µM was 32.1%.

With COCc1cn(CC2CCN(Cc3cc(C)[nH]n3)CC2)nn1 the cytotoxicity at 10 µM was -2.44%.

With NC(=O)COc1ccc(CNCc2cc(F)cc(F)c2)cc1 the cytotoxicity at 10 µM was -7.85%.

Work on Cc1nnc2n1CCN(C(=O)c1ccn(-c3cccc(F)c3)n1)C2 yielded a cytotoxicity at 10 µM of -144%.

Work on CN(Cc1ccccn1)C1COC2(CCN(Cc3nccs3)CC2)C1 (configuration not stated) yielded a cytotoxicity at 10 µM of -16.2%.

Work on O=C(NCc1cc[nH]n1)NCC(c1ccccc1)N1CCOCC1 (configuration not stated) yielded a cytotoxicity at 10 µM of -3.39%.

CC(C)N(Cc1ccc(Cl)c(Cl)c1)C(=O)CCn1cncn1 gave a cytotoxicity at 10 µM of 6.63%.

CC(=O)c1cn(CC(=O)N2CCCC(O)(CO)C2)c2ccccc12 (configuration not stated) showed a cytotoxicity at 10 µM of -4.87%.

With O=C1CCN(C(=O)NCc2ccccc2Oc2ccccc2)CCN1 the cytotoxicity at 10 µM was 6.03%.

COC(=O)c1ccc(S(=O)(=O)NC2CNC(=O)C2)cc1 (configuration not stated) gave a cytotoxicity at 10 µM of -7.27%.

With CCn1ncnc1CN1CCC(CNC(=O)c2cccc(C)c2)C1 (configuration not stated) the cytotoxicity at 10 µM was -2.59%.

Compound Cc1nc(C2CCN(C[C@H](C)CO)CC2)cc(N2CCOCC2)n1 has a cytotoxicity at 10 µM of -9.3%.

In the case of CCn1cc(C(=O)N2CCOC(c3nc(-c4cccs4)no3)C2)cn1 (configuration not stated), the cytotoxicity at 10 µM is reported as 2.91%.

For Cc1nn(C)c(N2CCOCC2)c1CN[C@@H]1c2ccccc2C[C@@H]1O, the cytotoxicity at 10 µM was -12.2%.

Compound CN1CCN(c2ncccc2CNc2ncccc2C#N)CC1 has a cytotoxicity at 10 µM of 15.4%.

CCc1nnc2n1CCN(Cc1cc(Cl)c3c(c1)OCCCO3)C2 showed a cytotoxicity at 10 µM of -5.83%.

In the case of CN1CCN(c2ccc(CO)cc2F)CC1, the cytotoxicity at 10 µM is reported as -42%.

In the case of O=C(CN1CCOCC1)N1CCN(C2CCc3ccc(F)cc32)CC1 (configuration not stated), the cytotoxicity at 10 µM is reported as 6.24%.

Compound COCCN(CCOC)C(=O)c1cnn(C)c1C has a cytotoxicity at 10 µM of -149%.

CCC1c2cccn2CCN1C(=O)c1ccno1 (configuration not stated) gave a cytotoxicity at 10 µM of -8.58%.

CCSCCC(=O)NCc1cnn(-c2ccc(F)cc2F)c1 showed a cytotoxicity at 10 µM of -5.61%.

Cc1ccc(CN2CCC3(CC(C(=O)NCC4CC4)=NO3)C2)s1 (configuration not stated) gave a cytotoxicity at 10 µM of 5.92%.

CN1CCN(Cc2cnc3n2CCN(C(=O)c2ccncc2)C3)CC1 showed a cytotoxicity at 10 µM of -73.8%.

Compound COc1cccc(CNC(=O)Nc2ccc3[nH]nnc3c2)c1OC has a cytotoxicity at 10 µM of 3.2%.

O=c1oc2ccccc2n1CCN(CC1CCOC1)C1CC1 (configuration not stated) gave a cytotoxicity at 10 µM of 4.78%.

CC(CNC(=O)c1ccc(=O)[nH]n1)N1CCc2ccccc21 (configuration not stated) showed a cytotoxicity at 10 µM of -8.93%.

Compound Cc1cccc(CN2CCOC3(CCCN(CC(=O)N(C)C)C3)C2)n1 (configuration not stated) has a cytotoxicity at 10 µM of -106%.

With COCCCN(C)C1CCCN(Cc2noc(C3CC3)n2)C1 (configuration not stated) the cytotoxicity at 10 µM was -15.4%.

In the case of Cc1cnn(CC(=O)NC2CCCc3cc(OC(F)F)ccc32)c1 (configuration not stated), the cytotoxicity at 10 µM is reported as -0.653%.

With CCCn1cc(NC(=O)c2cccc3cccnc23)ccc1=O the cytotoxicity at 10 µM was -4.73%.

O=C([C@@H]1C[C@H]2[C@H](CCN2Cc2nccs2)O1)N1CCOCC1 gave a cytotoxicity at 10 µM of -8.66%.

For CC(C(=O)N1CCCCC1)N1CCN(c2ncc(Cl)cn2)CC1 (configuration not stated), the cytotoxicity at 10 µM was -4.79%.

CCCc1cc(C(=O)N2CCCN(c3cccnn3)CC2)[nH]n1 showed a cytotoxicity at 10 µM of -1.16%.

Work on CCCc1cc(CNC2CCN(c3cc(C(C)C)nc(C)n3)CC2)on1 yielded a cytotoxicity at 10 µM of -13.6%.

With Cc1cccc(C(=O)N(CCCO)S(=O)(=O)c2cccs2)c1 the cytotoxicity at 10 µM was 8.01%.

O=C(N1CCOCC1)N1C2CCC(O)(CC2)C1CN1CCOCC1 (configuration not stated) gave a cytotoxicity at 10 µM of -1.94%.

In the case of COc1ccc(C(=O)O)cc1-c1cccc2c1CCNC2, the cytotoxicity at 10 µM is reported as 0.979%.

In the case of O=C(NCc1ccco1)[C@H]1C[C@@H]2CCN(c3ncccn3)C[C@H]2O1, the cytotoxicity at 10 µM is reported as 7.1%.

Work on Cc1ccc(N(CC(=O)c2ccc(Br)cc2)C2=NCCCCC2)cc1 yielded a cytotoxicity at 10 µM of 36.5%.

With CC(c1ncc(C(C)(C)C)o1)N1CCN(Cc2ccc(Cl)s2)CC1 (configuration not stated) the cytotoxicity at 10 µM was -1.21%.

For N#CCCN(CCC#N)C(=O)c1ccc(OCC2CC2)cc1, the cytotoxicity at 10 µM was -10.8%.

Cc1cc(CC(C)NC2CCSCC2)[nH]n1 (configuration not stated) gave a cytotoxicity at 10 µM of 1.08%.

Compound CCN(Cc1nc2c(cnn2C)c(=O)[nH]1)Cc1ccccc1C has a cytotoxicity at 10 µM of -10.2%.

In the case of CCn1nc(C(=O)N2CCNCC2C(=O)Nc2ccc(C)nc2)cc1C (configuration not stated), the cytotoxicity at 10 µM is reported as 10.2%.

Compound Cc1cccc(-c2noc(CN3CC(n4cc(C)cn4)C3)n2)c1 has a cytotoxicity at 10 µM of -8.8%.

Compound O=C(CN(C1=NCCCC1)c1ccccc1)c1ccc(OC(F)F)cc1 has a cytotoxicity at 10 µM of 2.88%.

With CN1C[C@H](O)C[C@H]1c1nc(-c2ccc(OC(F)(F)F)cc2)no1 the cytotoxicity at 10 µM was -12.2%.

Cc1cc(C(=O)N2CCc3[nH]nc(-c4ccc5c(c4)OCO5)c3C2)no1 showed a cytotoxicity at 10 µM of -137%.

Work on CCn1c(C)nnc1SCCNC(=O)CC1CCc2ccccc21 (configuration not stated) yielded a cytotoxicity at 10 µM of -1.26%.

CC(C)NC(=O)c1cc2c(c3ccccc3n2C)n1C(=O)N(C)C gave a cytotoxicity at 10 µM of -79.4%.

With CSc1cc2c(cc1NC(=O)NCCn1ccnc1)OCCO2 the cytotoxicity at 10 µM was -8.28%.

CNC(=O)c1ccc(S(=O)(=O)NCCc2ccccn2)cc1 gave a cytotoxicity at 10 µM of -14.3%.

With CNc1ncc(CN2CCCC2c2[nH]ncc2C(=O)N(C)C)cn1 (configuration not stated) the cytotoxicity at 10 µM was 2.91%.

COCCN1C(=O)C[C@@H]2[C@H]1CCN2C(=O)COc1ccccc1 showed a cytotoxicity at 10 µM of -0.902%.

Compound COCCNCc1cc2cc(C)cc(C)c2[nH]c1=O has a cytotoxicity at 10 µM of -2.13%.

O=C(NCCc1ccn(-c2ccccc2)n1)N1CCSCC1 gave a cytotoxicity at 10 µM of -2.71%.

For CCn1nc(C)cc1S(=O)(=O)N1CCC2(CC(=O)NC2=O)C1 (configuration not stated), the cytotoxicity at 10 µM was 0.0942%.

CC(C)C(=O)N1CCN(c2cc(N(C)C)cnn2)CC1 gave a cytotoxicity at 10 µM of -6.45%.

In the case of O=C(c1cccc(Cl)c1F)N1CCOC2(CNCCOC2)C1 (configuration not stated), the cytotoxicity at 10 µM is reported as -2.06%.

Work on O=S(=O)(C1CC1)N1CCC2(CCCN(c3ncc(F)cn3)C2)C1 (configuration not stated) yielded a cytotoxicity at 10 µM of 11.5%.

Cc1nc(CNC(=O)NC2CCN(c3ncccc3Cl)C2)no1 (configuration not stated) showed a cytotoxicity at 10 µM of 11.9%.

COc1cc2c(c(OC)c1OC)CCN(CCn1cncn1)CC2 gave a cytotoxicity at 10 µM of 11.5%.

In the case of CC(=O)N1CCC(Oc2cccc(C#N)c2)CC1, the cytotoxicity at 10 µM is reported as 6.35%.

Work on CN(CCc1ccccn1)C(=O)C(O)c1ccc(Br)cc1 (configuration not stated) yielded a cytotoxicity at 10 µM of -0.779%.

Work on Cc1ccc(-n2nnc(C(=O)NCC3(CO)CC3)c2C2CC2)cc1 yielded a cytotoxicity at 10 µM of -4.43%.
